From ChEMBL document CHEMBL1137671, “Synthesis of 1-(2,6-dichlorophenyl)-3-methylene-1,3-dihydro-indol-2-one derivatives and in vitro anticancer evaluation against SW620 colon cancer cell line” (Eur J Med Chem, 2009)
Converted amounts (≈) assume the structure as drawn.

Assays:
[1] = system: SW-620; assay: Cytotoxicity against human SW620 cells after 3 days by MTT assay; format: functional; details: SW-620, 72 h, read-out: ED50 (the source's name)
Outline: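 SW620 human colon cancer cells seeded at 10,000 per well and exposed to 1-100 µM for 72 h in a CO₂ incubator, with untreated controls. Then 125 µg MTT per well for 3 h, followed by lysis in 10% SDS-0.01 N HCl. Absorbance was read at 540 nm. % cytotoxicity = (1 − (treated − blank)/control) × 100.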

[2] = Inhibition of FGFR autophosphorylation

SMILES | EC50 [1] | IC50 [2]
O=C1/C(=C/c2c(Cl)cccc2Cl)c2ccccc2N1c1c(Cl)cccc1Cl | > 100 µg/mL | 
O=C1/C(=C/c2cc3ccccc3nc2Cl)c2ccccc2N1c1c(Cl)cccc1Cl | 25 µg/mL (≈ 55.3 µM) | 
O=C1/C(=C/c2cccc(Oc3ccccc3)c2)c2ccccc2N1c1c(Cl)cccc1Cl | 50 µg/mL (≈ 109 µM) | 
O=C1/C(=C/c2ccccc2)c2ccccc2N1c1c(Cl)cccc1Cl | 100 µg/mL (≈ 273 µM) | 
COc1ccc(/C=C2/C(=O)N(c3c(Cl)cccc3Cl)c3ccccc32)cc1OC | 50 µg/mL (≈ 117 µM) | 
O=C1/C(=C/c2ccc(Cl)cc2)c2ccccc2N1c1c(Cl)cccc1Cl | 100 µg/mL (≈ 250 µM) | 
O=C1/C(=C/c2ccc(F)cc2)c2ccccc2N1c1c(Cl)cccc1Cl | 5 µg/mL (≈ 13 µM) | 
O=C1/C(=C/c2ccc(O)cc2)c2ccccc2N1c1c(Cl)cccc1Cl | 50 µg/mL (≈ 131 µM) | 
O=C1/C(=C/c2ccc(Cl)cc2Cl)c2ccccc2N1c1c(Cl)cccc1Cl | 2 µg/mL (≈ 4.6 µM) | 
O=C1/C(=C/c2cccc(Cl)c2)c2ccccc2N1c1c(Cl)cccc1Cl | 50 µg/mL (≈ 125 µM) | 
CN(C)c1ccc(/C=C2/C(=O)N(c3c(Cl)cccc3Cl)c3ccccc32)cc1 | > 100 µg/mL | 
COc1ccc(/C=C2/C(=O)N(c3c(Cl)cccc3Cl)c3ccccc32)cc1 | > 100 µg/mL | 
O=C1Cc2ccccc2N1c1c(Cl)cccc1Cl | > 100 µg/mL | 
Cc1c[nH]c(/C=C2\C(=O)Nc3ccccc32)c1CCC(=O)O |  | 10 µM
Cc1ccc2cc(/C=C3/C(=O)N(c4c(Cl)cccc4Cl)c4ccccc43)c(Cl)nc2c1C | > 100 µg/mL | 
O=C1/C(=C/c2ccco2)c2ccccc2N1c1c(Cl)cccc1Cl | > 100 µg/mL | 
O=C1/C(=C/c2ccccc2Cl)c2ccccc2N1c1c(Cl)cccc1Cl | 15 µg/mL (≈ 37.4 µM) | 
O=C1/C(=C\c2cccc3ccccc23)c2ccccc2N1c1c(Cl)cccc1Cl | > 100 µg/mL | 
O=CN1CCN(c2ccc(/C=C3\C(=O)Nc4ccccc43)cc2)CC1 |  | 10 µM
Cc1ccc2nc(Cl)c(/C=C3/C(=O)N(c4c(Cl)cccc4Cl)c4ccccc43)cc2c1 | 40 µg/mL (≈ 85.9 µM) | 
O=C1/C(=C/c2ccccc2[N+](=O)[O-])c2ccccc2N1c1c(Cl)cccc1Cl | 90 µg/mL (≈ 219 µM) | 
